# Source: ChEMBL document CHEMBL1144337, “Discovery and structure-activity relationships of 2-benzylpyrrolidine-substituted aryloxypropanols as calcium-sensing receptor antagonists” (Bioorg Med Chem Lett, 2005)
# Target: Voltage-gated inwardly rectifying potassium channel KCNH2 (Homo sapiens, UniProt Q12809)
# Experiment: Inhibitory concentration against human Kv11.1 ERG potassium channel
# Settings: not given
# Method in brief: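 Inhibition of hERG K+ current, measured by a patch-clamp assay, reported as an IC50.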
# Voltage-gated inwardly rectifying potassium channel KCNH2, sequence (Q12809 whole entry): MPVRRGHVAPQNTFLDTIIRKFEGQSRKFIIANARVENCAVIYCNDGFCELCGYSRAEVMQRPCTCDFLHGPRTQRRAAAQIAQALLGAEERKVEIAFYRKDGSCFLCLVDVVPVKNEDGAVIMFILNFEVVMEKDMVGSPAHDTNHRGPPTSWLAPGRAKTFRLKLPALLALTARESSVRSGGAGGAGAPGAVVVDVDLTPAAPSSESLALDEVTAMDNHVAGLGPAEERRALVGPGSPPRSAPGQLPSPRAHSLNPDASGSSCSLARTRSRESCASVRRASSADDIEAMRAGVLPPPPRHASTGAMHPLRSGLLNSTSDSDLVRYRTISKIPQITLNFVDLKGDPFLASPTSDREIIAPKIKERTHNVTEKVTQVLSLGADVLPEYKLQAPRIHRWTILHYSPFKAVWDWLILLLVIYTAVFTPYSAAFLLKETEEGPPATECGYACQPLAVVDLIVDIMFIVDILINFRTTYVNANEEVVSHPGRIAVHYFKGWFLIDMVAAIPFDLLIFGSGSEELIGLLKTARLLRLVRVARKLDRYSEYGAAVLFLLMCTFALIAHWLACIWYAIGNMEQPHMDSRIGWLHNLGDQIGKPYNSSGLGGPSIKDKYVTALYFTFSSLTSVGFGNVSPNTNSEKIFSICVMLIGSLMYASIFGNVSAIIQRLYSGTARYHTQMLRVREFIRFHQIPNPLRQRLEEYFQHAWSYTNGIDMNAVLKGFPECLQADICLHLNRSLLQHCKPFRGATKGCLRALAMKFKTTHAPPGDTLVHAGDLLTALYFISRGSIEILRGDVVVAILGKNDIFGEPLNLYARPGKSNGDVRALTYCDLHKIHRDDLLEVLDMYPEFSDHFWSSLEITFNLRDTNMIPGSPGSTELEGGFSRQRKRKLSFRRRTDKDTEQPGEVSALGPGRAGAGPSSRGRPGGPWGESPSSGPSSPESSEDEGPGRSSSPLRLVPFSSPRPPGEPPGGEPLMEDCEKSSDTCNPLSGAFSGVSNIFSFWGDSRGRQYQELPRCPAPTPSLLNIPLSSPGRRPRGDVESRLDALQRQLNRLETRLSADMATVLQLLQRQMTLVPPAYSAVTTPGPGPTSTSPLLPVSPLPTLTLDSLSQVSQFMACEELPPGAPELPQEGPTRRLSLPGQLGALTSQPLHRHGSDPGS
row,SMILES,IC50 [nM]
1,CC(C)(Cc1ccc2ccccc2c1)NC[C@@H](O)COc1cccc(Cl)c1C#N,194

# Test system: HEK293
# Experiment: Inhibitory concentration for the inhibition of intracellular [Ca2+] release in HEK cells by using FLIPR technology
# Format: functional, cell-based
# Settings: Homo sapiens
# Method in brief: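 HEK cells over-expressing recombinant human calcium-sensing receptor. Intracellular Ca²⁺ release was stimulated with extracellular Ca²⁺, and inhibition by test compound was read by fluorescence on FLIPR. IC50 values are means of two experiments, with standard deviation reported.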
row,SMILES,IC50 [nM]
1,N#Cc1c(Cl)cccc1OC[C@H](O)CN1CCC[C@H]1Cc1ccccc1,120
2,N#Cc1c(Cl)cccc1OC[C@H](O)CN1CCC(Cc2cc(F)ccc2F)CC1,2100
3,COc1ccccc1C[C@@H]1CCCN1C[C@@H](O)COc1cccc(Cl)c1C#N,> 30000
4,COc1cccc(CC2CCN(C[C@@H](O)COc3cccc(Cl)c3C#N)CC2)c1,640
5,N#Cc1c(Cl)cccc1OC[C@H](O)CN1CCC(Cc2ccccc2)CC1,2200
6,CN(C)c1ccc(C[C@@H]2CCCN2C[C@@H](O)COc2cccc(Cl)c2C#N)cc1,1900
7,N#Cc1c(Cl)cccc1OC[C@H](O)CN1CCC(Cc2ccccc2)C1 (stereo not given in full),10000
8,N#Cc1c(Cl)cccc1OC[C@H](O)CN1CCCC1Cc1ccccc1 (stereo not given in full),350
9,N#Cc1c(Cl)cccc1OC[C@H](O)CN1CCC[C@H]1Cc1ccc(O)cc1,> 30000
10,COc1cccc(C[C@@H]2CCCN2C[C@@H](O)COc2cccc(Cl)c2C#N)c1,130
11,CC(C)(Cc1ccc2ccccc2c1)NC[C@@H](O)COc1cccc(Cl)c1C#N,80
12,N#Cc1c(Cl)cccc1OC[C@H](O)CN1CC[C@@H](O)[C@H]1Cc1ccccc1,1400
13,COc1cccc(C(O)[C@@H]2CCCN2C[C@@H](O)COc2cccc(Cl)c2C#N)c1 (stereo not given in full),> 30000
14,N#Cc1c(Cl)cccc1OC[C@H](O)CN1CCCC(Cc2ccccc2)C1 (stereo not given in full),> 30000
15,N#Cc1c(Cl)cccc1OC[C@H](O)CN1CCCCC1Cc1ccccc1 (stereo not given in full),> 30000
16,N#Cc1c(Cl)cccc1OC[C@H](O)CN1CC[C@H](F)[C@H]1Cc1ccccc1,2800
17,N#Cc1c(Cl)cccc1OC[C@H](O)CN1CCC[C@H]1Cc1cccc(F)c1,150
18,COc1ccc(C[C@@H]2CCCN2C[C@@H](O)COc2cccc(Cl)c2C#N)cc1,200
19,N#Cc1c(Cl)cccc1OC[C@H](O)CN1CCC[C@H]1C(O)c1cccc(F)c1 (stereo not given in full),2300
20,N#Cc1c(Cl)cccc1OC[C@H](O)CN1CCC(F)(F)[C@H]1Cc1ccccc1,> 30000
21,COc1ccc(CC2CCN(C[C@@H](O)COc3cccc(Cl)c3C#N)CC2)cc1,> 30000
22,N#Cc1c(Cl)cccc1OC[C@H](O)CN1CCC[C@@H]1Cc1ccccc1,> 30000
23,N#Cc1c(Cl)cccc1OC[C@H](O)CN1CCC[C@H]1Cc1ccccc1O,100
24,COc1ccc(C[C@@H]2CCCN2C[C@@H](O)COc2cccc(Cl)c2C#N)cc1OC,410
